Assay results pooled from the literature.
Protocols differ between the studies behind these lines.
PIK3CA M1043I: Phosphatidylinositol 4,5-bisphosphate 3-kinase catalytic subunit alpha isoform (PIK3CA, Homo sapiens, UniProt P42336, M1043I)
PIK3CA C420R: Phosphatidylinositol 4,5-bisphosphate 3-kinase catalytic subunit alpha isoform (PIK3CA, Homo sapiens, UniProt P42336, C420R)
PIK3CA E545K: Phosphatidylinositol 4,5-bisphosphate 3-kinase catalytic subunit alpha isoform (PIK3CA, Homo sapiens, UniProt P42336, E545K)
PIK3CA E542K: Phosphatidylinositol 4,5-bisphosphate 3-kinase catalytic subunit alpha isoform (PIK3CA, Homo sapiens, UniProt P42336, E542K)
PIK3CA I800L: Phosphatidylinositol 4,5-bisphosphate 3-kinase catalytic subunit alpha isoform (PIK3CA, Homo sapiens, UniProt P42336, I800L)
PIK3CA: Phosphatidylinositol 4,5-bisphosphate 3-kinase catalytic subunit alpha isoform (PIK3CA, Homo sapiens, UniProt P42336)
PIK3CA H1047Y: Phosphatidylinositol 4,5-bisphosphate 3-kinase catalytic subunit alpha isoform (PIK3CA, Homo sapiens, UniProt P42336, H1047Y)
PIK3CA H1047L: Phosphatidylinositol 4,5-bisphosphate 3-kinase catalytic subunit alpha isoform (PIK3CA, Homo sapiens, UniProt P42336, H1047L)

Cc1noc([C@H]2C[C@@H](c3ccc(C(F)(F)F)cc3)CN(C(=O)N3CCS(=O)(=O)C3)C2)n1
remaining binding (PIK3CA M1043I; cell-free assay, competition with immobilised ligand; 1 µM): 100%

O=C(c1ccc(Nc2nccc(-c3cc4ccccc4s3)n2)cc1)N1CCC(N2CCCC2)CC1
remaining binding (PIK3CA C420R; binding, competition with immobilised ligand; 1 µM): 88%

CCCOc1ccc([C@H]2[C@H](C(=O)O)[C@@H](c3ccc4c(c3)OCO4)CN2CC(=O)Nc2c(CC)cccc2CC)cc1
remaining binding (Phosphatidylinositol 4,5-bisphosphate 3-kinase catalytic subunit alpha isoform (PIK3CA, Homo sapiens, UniProt P42336, E545A); cell-free assay, competition with immobilised ligand; 1 µM): 92%

COc1ncc2cc3ccccc3nc2c1C#N
remaining binding (PIK3CA E545K; cell-free assay, competition with immobilised ligand; 5 µM): 100%

CCN1CCN(Cc2ccc(C(=O)Nc3ccc(C)c(Oc4ccc5c(c4)CC(=O)N5)c3)cc2C(F)(F)F)CC1
remaining binding (PIK3CA E542K; binding, competition with immobilised ligand; 1 µM): 100%

C=CC(=O)N1CCC(C(=O)NCC(=O)N2CCN(c3nc(-c4cnc(N)nc4C(F)F)nc(N4CCOCC4)n3)CC2)CC1
remaining binding (PIK3CA E545K; binding, competition with immobilised ligand; 1 µM): 0%

c1cncc(-c2cccc(Nc3nccc(NC4CCCCC4)n3)c2)c1
remaining binding (PIK3CA C420R; binding, competition with immobilised ligand; 10 µM): 73%

COc1cnc(Nc2cccc(S(N)(=O)=O)c2)nc1N1CCN(c2ccccc2)CC1
remaining binding (PIK3CA I800L; binding, competition with immobilised ligand; 1 µM): 83%

CC(C)(C)c1ccc(-c2nc(CBr)nn2-c2cccc(O)c2)cc1
remaining binding (PIK3CA; cell-free assay, competition with immobilised ligand; 10 µM): 80%

CN(C)c1nccc(-c2cnc3ncccn23)n1
remaining binding (PIK3CA M1043I; binding; 1 µM): 84%

Cc1c(-c2ccccc2)oc2c(C(=O)OCCN3CCCCC3)cccc2c1=O
remaining binding (PIK3CA; cell-free assay, competition with immobilised ligand; 10 µM): 100%

C[C@@H]1CCN(c2nccc(-c3cnn4ncccc34)n2)C1
remaining binding (PIK3CA H1047Y; binding; 1 µM): 93%

O=C(N1CCS(=O)(=O)CC1)N1C[C@H](c2ccc(OC(F)(F)F)cc2)C[C@H](c2nc(C3CC3)no2)C1
remaining binding (Phosphatidylinositol 4,5-bisphosphate 3-kinase catalytic subunit alpha isoform (PIK3CA, Homo sapiens, UniProt P42336, Q546K); cell-free assay, competition with immobilised ligand; 1 µM): 83%

O=C(NCC1CCOCC1)c1n[nH]cc1NC(=O)c1c(F)cccc1F
remaining binding (PIK3CA I800L; binding, competition with immobilised ligand; 1 µM): 77%

O=C(NCCCN1CCOCC1)c1ccc(Nc2ncc(Cl)c(-c3ccc(Cl)s3)n2)cc1
remaining binding (PIK3CA I800L; binding, competition with immobilised ligand; 1 µM): 85%

N[C@@H]1CCN(c2nccc(-c3cnn4ncccc34)n2)C1
remaining binding (PIK3CA H1047Y; binding; 1 µM): 91%

O=C(Nc1c[nH]nc1C(=O)NC1CCNCC1)c1cc(F)cc(F)c1
remaining binding (PIK3CA I800L; binding, competition with immobilised ligand; 1 µM): 81%

CN1CCN(c2ccc(Nc3nccc(-c4cccc([N+](=O)[O-])c4)n3)cc2C(F)(F)F)CC1
remaining binding (PIK3CA M1043I; binding; 10 µM): 35%

CN(CCCC(F)(F)F)c1nccc(-c2cnn3ncccc23)n1
remaining binding (PIK3CA H1047Y; binding; 1 µM): 100%

C[C@@H](c1ccc(-n2cnc3c(N)ncnc32)cc1)N1CCc2nn(C)c(Cc3ccccc3)c2C1=O
remaining binding (PIK3CA I800L; binding, competition with immobilised ligand; 0.1 µM): 71%

CS(=O)(=O)N1CCCC(NC(=O)[C@H](CCC2CCCCC2)NC(=O)c2ccc(CNC(=O)c3cnc4ccccn34)cc2)C1 (stereo partly drawn)
remaining binding (PIK3CA; binding, competition with immobilised ligand; 1 µM): 37%

COc1cnc(Nc2cccc(S(N)(=O)=O)c2)nc1N1CCN(c2ccccc2)C(=O)C1
remaining binding (PIK3CA M1043I; binding, competition with immobilised ligand; 1 µM): 85%

CN1CCN(c2ccc(Nc3nccc(-c4ccccc4)n3)cc2C(F)(F)F)CC1
remaining binding (PIK3CA H1047L; binding; 10 µM): 55%

O=C(c1ccc(Nc2ncc(Cl)c(-c3cc4ccccc4s3)n2)cc1)N1CCC(N2CCCC2)CC1
remaining binding (PIK3CA E542K; binding, competition with immobilised ligand; 1 µM): 97%

CC1CCCN1c1nccc(-c2cnn3ncccc23)n1 (stereo not drawn)
remaining binding (PIK3CA H1047Y; binding; 1 µM): 88%

O=C(c1ccc(Nc2ncc(Cl)c(-c3ccc(Cl)s3)n2)cc1)N1CCC(N2CCCC2)CC1
remaining binding (PIK3CA H1047L; binding, competition with immobilised ligand; 1 µM): 100%

CCN(CC)Cc1cc(Nc2ccnc3cc(Cl)ccc23)ccc1O
remaining binding (PIK3CA; cell-free assay, competition with immobilised ligand; 0.1 µM): 97%

CNC(=O)[C@@H]1CC[C@@H](n2c(-c3ccc4cnccc4c3)nc3ccc(C(=O)NCc4cccc(C(N)=O)c4)cc32)C1
remaining binding (PIK3CA H1047Y; binding, competition with immobilised ligand; 1 µM): 100%

COc1cc(-c2cn(C3CCc4c(F)cccc4N(CC(F)(F)F)C3=O)nn2)ccc1-n1cnc(C)c1 (stereo not drawn)
remaining binding (PIK3CA E545K; cell-free assay, competition with immobilised ligand; 1 µM): 70%

O=C(NCCCN1CCOCC1)c1ccc(Nc2nccc(-c3cc4ccccc4s3)n2)cc1
remaining binding (PIK3CA M1043I; binding, competition with immobilised ligand; 1 µM): 80%

O=C1CCc2cc(Nc3cc(OC4CCOCC4)c([N+](=O)[O-])cc3Cl)ccc2N1
remaining binding (PIK3CA C420R; cell-free assay, competition with immobilised ligand; 1 µM): 97%

CN(C)c1ncc(F)c(-c2cnn3ncccc23)n1
remaining binding (PIK3CA E542K; binding; 1 µM): 69%

O=C(NS(=O)(=O)c1ccc(NCC2CCOCC2)c([N+](=O)[O-])c1)c1ccc(N2CCN(Cc3ccc(C(F)(F)F)cc3-c3ccc(Cl)cc3)CC2)cc1Oc1cnc2[nH]ccc2c1
remaining binding (PIK3CA H1047Y; cell-free assay, competition with immobilised ligand; 1 µM): 67%

Nc1ncc2c(n1)-c1c([nH]c3ccc(C#CC4CC4)cc13)CCCC2
remaining binding (PIK3CA C420R; binding, competition with immobilised ligand; 1 µM): 86%

F[C@@H]1CCN(c2nccc(-c3cnn4ncccc34)n2)C1
remaining binding (PIK3CA I800L; binding; 1 µM): 100%

CCS(=O)(=O)c1cc2cc(C[C@](O)(CC(C)(C)c3ccc(F)cc3C(N)=O)C(F)(F)F)[nH]c2cn1
remaining binding (PIK3CA I800L; cell-free assay, competition with immobilised ligand; 1 µM): 73%
